Laboratory results from ChEMBL document CHEMBL4513216, “Probing the Open Global Health Chemical Diversity Library for Multistage-Active Starting Points for Next-Generation Antimalarials” (ACS Infect Dis, 2020).

Experiment: Toxicity liver stage against HepG2, at 10uM
Assay type: cell-based
Design: test concentration 10 uM, cell line HepG2-A16-CD81EGFP
Settings: human, HepG2-A16-CD81EGFP cells; read-out: INHIBITION
Procedure, shortened: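 Uninfected HepG2-A16-CD81EGFP cells, 3 × 10^3 per well, 1536-well, plated on prespotted compound at 10 μM final, parasite-free screening media added to match infected plates; puromycin 10 μM positive, DMSO 0.5% negative; run in parallel with 48 h PbLuc assay at 37 °C, 5% CO2; viability by CellTiter-Glo luminescence, normalized to controls.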

| Compound | cytotoxicity at 10 µM [%] |
| --- | --- |
| Cc1noc(O)c1Cc1ccc2ccccc2c1 | -8.94 |
| Cc1cc(NC(=O)NCC2CCN(C(C)C)C2)no1 (configuration not stated) | -15.3 |
| COc1ccc(CN2C[C@@H](F)[C@@H](OCc3nc4cnccc4[nH]3)C2)cn1 | 2.08 |
| O[C@@H]1C[C@@H](c2nc(-c3ccccc3)no2)N(Cc2ccncc2)C1 | 2.77 |
| COc1ccc(C(=O)Nc2cccc(C(N)=O)c2)c(OC)n1 | -9.2 |
| CSc1ncccc1C(=O)NCc1ccc(N(C)C)cc1 | 4.74 |
| CC(=O)N1N=C(c2cccs2)OC1C(=O)Nc1ccc(C)cc1 (configuration not stated) | -4.14 |
| C=C(C)COc1ccc(C(CC(=O)OC)c2oc(C)cc(=O)c2O)cc1 (configuration not stated) | -9.24 |
| CC1CCN(c2ccc(=O)n(CC(=O)NCCc3ccccc3)n2)CC1 | 0.277 |
| O=C(NCC1(CO)CC1)c1ccccc1Br | -0.734 |
| Cc1noc(C)c1CN1C[C@@H]2OCCN(Cc3cnn(C)c3)[C@@H]2C1 | -139 |
| O=C(NCC1CC1)c1cc2c(s1)CCN2C(=O)c1cccnc1 | 8.07 |
| Cc1cnc(C(=O)N2CCC3(CC2)CC(c2ccccc2)C(=O)N3)cn1 (configuration not stated) | 4.9 |
| O=C(c1ccnnc1)N1CCC2(CCN(c3ccsc3)C2=O)C1 (configuration not stated) | -139 |
| Cn1nc(C#N)c2c1CN(C(=O)c1ccnnc1)CCC2 | -147 |
| CC(C)n1[nH]c(=O)c2c1NC(=O)CC2C1CCCCC1 (configuration not stated) | -12.9 |
| CC(Cn1cc(Br)cn1)C(=O)Nc1ccncc1 (configuration not stated) | -2.82 |
| Cc1cccc(N2CCCN=C2NC(=O)c2cccc(Cl)c2)c1 | 6.39 |
| Cc1nnsc1C(=O)NCCNS(=O)(=O)c1cccs1 | 4.29 |
| O=C1CNc2ncnc(NCc3cccs3)c2N1 | 2.99 |
| O=C(CCn1nc(C(F)(F)F)c(Br)c1C1CC1)NN1CCOCC1 | 8.85 |
| CCN(CC)S(=O)(=O)N1CCCC1c1nnc2n1CCN(C)CC2 (configuration not stated) | 0.45 |
| O=C(O)[C@@H]1OCC(=O)N(Cc2cccc(Cl)c2)[C@@H]1c1ccccc1 | 3.94 |

| Compound | cytotoxicity at 10 µM [%] |
| --- | --- |
| O=C(NCC1(O)COCCN(Cc2cccc(O)c2)C1)c1cnccn1 (configuration not stated) | -6.49 |
| CC(=O)N1CCC(C(=O)Nc2nnc(C(F)(F)F)[nH]2)CC1 | -3.37 |
| Cc1n[nH]c(-c2ccc(NC(=O)C(C)(C)N3CCN(C)CC3)cc2)n1 | -0.876 |
| Cc1cc(OC(F)F)c(C(=O)NCC(O)c2cccc(F)c2)s1 (configuration not stated) | -4.3 |
| Cc1ccc(S(=O)(=O)Cc2nnc(C)n2C)cc1 | -2.92 |
| O=C(Nc1cccnc1)C1=Cc2ccccc2OC1 | 4.19 |
| O=C(NCc1cc(-c2ccccc2)no1)NC1CCCCNC1=O (configuration not stated) | -145 |
| CC(C)c1noc(OCC(=O)N2CCCCC2C)n1 (configuration not stated) | 1.45 |
| CCc1cnc(CNC(=O)NCCCO)s1 | -5.42 |
| CN1CCc2ccc(NCc3cscn3)cc2C1=O | -2.43 |
| CCc1ccsc1C(=O)NC(Cc1ccccc1)C(N)=O (configuration not stated) | 9.01 |
| CC(O)(CNc1ccc(Cl)c(C#N)n1)c1ccccc1 (configuration not stated) | -9.06 |
| Cc1c(C(=O)NC2CCCOc3cc(Cl)ccc32)cnn1C (configuration not stated) | -0.572 |
| Cc1cnn(C2CN(CCOc3ccc(C#N)cc3)C2)c1 | 1.77 |
| Cc1nc(NC(=O)C(C)N(C)Cc2cccc(C#N)c2)sc1C (configuration not stated) | -0.506 |
| Cc1c(C(=O)N2CC(C)(C)C2(C)C)nnn1-c1cccc2cnccc12 | 9.68 |
| O=C(CCNc1ncccn1)NCc1ccc(Br)s1 | 6.72 |
| CC(C)Oc1ccc(C(=O)Cn2cnnc2[S+](C)[O-])cc1 (configuration not stated) | -4.68 |
| COc1ccc(C(=O)O)c(OCC(=O)NC(C)c2ccccc2)c1 (configuration not stated) | 1.97 |
| CS(=O)(=O)NCCC1CCCCN1C(=O)NCCc1ccccn1 (configuration not stated) | -4.24 |
| Nc1cc(CCCNC(=O)NC2CCCC2)nn1-c1ccccc1 | -18.9 |
| CS(=O)(=O)N1CCc2c(cccc2NC(=O)NC2CCCC2)C1 | -6.78 |
| COc1cccc(OCC(=O)Nc2cc(C)cnc2OC)c1 | -11.4 |

| Compound | cytotoxicity at 10 µM [%] |
| --- | --- |
| Cc1nc(C2CCCN2CC(=O)Nc2c(C)nn(C)c2C)no1 (configuration not stated) | -3.08 |
| CC(=O)Nc1cccc(CNC(=O)N(C)Cc2ccccc2)c1 | -2.11 |
| CC(C)Oc1ccccc1C(=O)NCCc1nncn1C | -7.71 |
| COc1cccc(NC(=O)N(CCO)C2CCc3ccccc32)c1 (configuration not stated) | -1.08 |
| CC(C)c1nc2c(n1C)CCN(CCCc1nc3ccccc3o1)C2 | 2.07 |
| CN(Cc1ccc(Br)s1)Cn1nc(-c2ccc(F)cc2)oc1=O | 1.64 |
| CNC(=O)C(NC(=O)c1ccn(C)c(=O)c1)c1ccccc1 (configuration not stated) | 4.73 |
| CCC(NC(=O)c1cccc2cc[nH]c12)C(=O)N1CCOCC1 (configuration not stated) | -13 |
| CC(C)c1cccc(-n2cc(O)c(C(=O)NCCC(=O)N(C)C)n2)c1 | -2.53 |
| Cc1cc(CNC(=O)CC2CN(C(=O)OC(C)(C)C)C2)ccc1F | 4.21 |
| Cn1cnnc1CNC(=O)C1CCCN(Cc2ccccc2)C1 (configuration not stated) | 3.57 |
| CCC(CNS(=O)(=O)c1c[nH]cn1)Oc1ccccc1F (configuration not stated) | 7.22 |
| O=C1C(n2nnc(-c3cccs3)n2)CCN1CC(F)(F)F (configuration not stated) | -0.0198 |
| COC(=O)C1CCCCN1Cc1cccc(C(=O)NCc2ccco2)c1 (configuration not stated) | -12.5 |
| Cc1c(CNC(=O)Nc2cccc3c2CCN3C)cnn1C | -1.02 |
| CCOCCN1CCN(CCCc2nnnn2-c2ccccc2)CC1 | 6.45 |
| CC(C)c1nsc(N2CCc3sccc3C2)n1 | 20.9 |
| Cn1ccnc(Sc2ccc(O)cc2)c1=O | 6.64 |
| CS(=O)(=O)NCCC(=O)NC1CCc2nccn2C1 (configuration not stated) | 9.46 |
| CCn1cc(NC(=O)NC2CCCc3c2cnn3CCO)cn1 (configuration not stated) | 5.04 |
| COc1cc(C)c(C(C)NC(=O)Nc2nnc(C)s2)cc1OC (configuration not stated) | 1.03 |
| Cc1nnc(C(C)NCC2(c3c(F)cccc3F)CCCC2)o1 (configuration not stated) | 0.511 |
| O=C1NCCCCC1Sc1nnc(-c2cccnc2)n1C1CC1 (configuration not stated) | -3.86 |

| Compound | cytotoxicity at 10 µM [%] |
| --- | --- |
| CO[C@H]1CN(C(=O)c2ccnnc2)[C@@H]2COC[C@H]12 | 2.83 |
| Cc1cccc(C2CCCN(C(=O)CN3CCCC3=O)C2)c1 (configuration not stated) | -0.942 |
| NCc1n[nH]c(=O)n1-c1ccccc1Oc1ccccc1 | -5.04 |
| OC1(CN2CCc3nnc(Cc4cccnc4)n3CC2)CCCNC1 (configuration not stated) | 21.7 |
| O=C1CCC2(CCCN(C(=O)c3ccc[nH]3)C2)CN1CCc1c[nH]cn1 (configuration not stated) | 0.0773 |
| Cn1cc(C(=O)N2CCCC(c3ncc[nH]3)C2)cn1 (configuration not stated) | 1.95 |
| Cc1cc(C(=O)NCc2cccnc2N2CCc3ccccc3C2)[nH]n1 | 14.4 |
| Cc1ccc(C(=O)N2CCC3(CCC(=O)N(C(C)C)C3)CC2)c(O)c1 | 17.5 |
| CCC[C@H]1CN(CCS(C)(=O)=O)C[C@@H]1NC(=O)c1cccnn1 | 3.25 |
| COCCN1CC(Nc2nc(C(C)C)nc3c2cnn3C)CC1=O (configuration not stated) | -1.52 |
| O=C(CN1CCCCCC1)NCCSc1cnn[nH]1 | -7.15 |
| CCN1CC2(CCN(CC3CCCO3)CC2)OC1=O (configuration not stated) | -4.78 |
| Cc1cc(N2CCOC(CN)C2)nc(-c2ccccc2)n1 (configuration not stated) | -3.26 |
| CN(C)CC1(O)CCCN(c2nc(-c3ccccc3)no2)CC1 (configuration not stated) | -4.6 |
| c1coc(-c2nc(CNC3CCCNC3)no2)c1 (configuration not stated) | -25.2 |
| CCN(CC1CCCN(CCc2cccc(OC)c2)C1)C(=O)CCSC (configuration not stated) | 10.5 |
| Cc1cc(=O)[nH]c(SC(C)C(=O)N2CCC(NS(C)(=O)=O)CC2)n1 (configuration not stated) | -10.4 |
| c1ccc(-c2nc3c(c(NCCc4c[nH]cn4)n2)CCNC3)cc1 | -123 |
| CC(=O)NCc1ccc(C(=O)N2CCCC2c2cnn(C)c2)s1 (configuration not stated) | -13.6 |
| N#Cc1ccsc1NC(=O)CCN1CCn2c(nnc2C2CC2)C1 | -5.65 |
| c1cnc(-c2nc(CNC3CCc4ncnn4C3)cs2)nc1 (configuration not stated) | -5.66 |
| CCCc1n[nH]c(C2CN(Cc3nnc(C4CCC4)o3)CCO2)n1 (configuration not stated) | -2.42 |
| CC(NC(=O)NCCCc1n[nH]c(N)c1C#N)c1ccc(F)cc1 (configuration not stated) | -13.7 |

| Compound | cytotoxicity at 10 µM [%] |
| --- | --- |
| CCc1noc(C(C)N2CCN(C(=O)CN3CCOCC3)CC2)n1 (configuration not stated) | -9.17 |
| Cc1nnc(CN(C)C2CCN(Cc3nc4ccccc4n3C)C2)o1 (configuration not stated) | -10.1 |
| Cc1cc(NC(=O)CN2CCCC2c2noc(C)n2)n(C)n1 (configuration not stated) | -2.3 |
| NC(=O)C1CCCN(c2ccc(CNC(=O)c3cc[nH]n3)cc2)C1 (configuration not stated) | -3.9 |
| COc1ccc(C)cc1C(C)NC(=O)Cn1ccc(=O)n(C)c1=O (configuration not stated) | -1.59 |
| CS(=O)(=O)NC1CCCN(C(=O)NCc2ccoc2)C1 (configuration not stated) | -14.9 |
| CC(C)n1nc2c(cc1=O)CN(Cc1nnc(C3CC3)o1)CC2 | -18.8 |
| NC(=O)c1ccc(OCC(=O)N2CCCC(n3cccn3)C2)cc1 (configuration not stated) | 1.3 |
| CC(C)N1CCC2(CCNCC2)C1=O | -2.98 |
| c1cncc(N2CCCC3(CCN(CCN4CCCC4)CC3)C2)c1 | -2.95 |
| COCc1cncc2c1CCN(Cc1cnn(C)c1)C2 | -0.287 |
| COCC1CC2(CCN(C(=O)c3cncc(C)c3)CC2)CO1 (configuration not stated) | -155 |
| Cc1cccc(CN2C[C@@H]3COC[C@H](NS(C)(=O)=O)[C@@H]3C2)n1 | -2.6 |
| Cc1cccc(N2CCc3ncc(CNc4ccccn4)n3CC2)n1 | 2.19 |
| Cc1ccc(C(=O)N2CCO[C@H]3[C@H](OCCN(C)C)CC[C@@H]32)o1 | -145 |
| Cc1ccc(CN2CC(C(=O)Nc3ccccc3)C3(CCOCC3)C2)o1 (configuration not stated) | 0.927 |
| Cn1ccnc1CN1CC[C@H]2CO[C@H](CNc3ncccn3)[C@H]2C1 | -5.81 |
| CCCNC(c1cccnc1)c1ccc(F)c(C)c1 (configuration not stated) | 0.821 |
| CCN1CCC2(CC1)CC(NC(=O)NC)c1cc(C)ccc12 (configuration not stated) | -6.01 |
| CC(C)=CCN1C[C@@H]2CC[C@H]1CN(C(=O)Cc1c(C)[nH]c(C)nc1=O)C2 | 2.48 |
